Active and inactive are the calls of the source. The rule behind the calls is not given here.
Legend:
[1] = Cytotoxicity against HFF assessed as inhibition of cell viability after 3 days by trypan blue exclusion assay; assay type: cell-based; conditions: human, HFF cells
[2] = Selectivity index, ratio of CC50 for HFF to EC50 for Human cytomegalovirus Towne infected in human foreskin fibroblasts
Outline: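 SI calculated as CC50/EC50. CC50 from MTT assay in uninfected HFFs. EC50 from pp28-luciferase HCMV Towne inhibition in infected HFFs.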

Human betaherpesvirus 5 [3] = test: Antiviral activity against Human cytomegalovirus Towne infected in HFF assessed as inhibition of viral replication by measuring pp28 expression at 72 hrs post-infection by luciferase assay; assay type: functional, organism-based; conditions: Human betaherpesvirus 5, Towne
Outline: (§1)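 HFFs infected with pp28-luciferase reporter HCMV at MOI 1 pfu/cell and treated across a concentration range. Luciferase activity read in cell lysates at 72 hpi. Triplicates in three independent experiments, mean ± SD. EC50 taken from dose-response curves.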

[4] = Cytotoxicity against HFF assessed as inhibition of cell viability after 3 days by MTT assay; assay type: cell-based; conditions: human, HFF cells
Outline: (§2)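 Uninfected HFFs exposed to a concentration range at 37 °C for 3 days. MTT (5 mg/mL stock in PBS) added for 3 h at 37 °C. Formazan dissolved in DMSO and absorbance read. Triplicates in three independent experiments, mean ± SD. CC50 from dose-response curves.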

HFF [5] = test: Cell cycle arrest in HFF infected with HCMV assessed as accumulation at G0/1 phase after 24 hrs by propidium iodide staining based flow cytometry; assay type: ADME; conditions: human
Outline: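 HFFs serum-starved for 48 h, released, infected with Towne HCMV and treated with compound for 24 h. Cells trypsinized, permeabilized at −20 °C for 12 h, stained with propidium iodide and analysed by flow cytometry. Controls: serum-containing medium and GCV.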

HFF [6] = test: Effect on mimosine-induced cell cycle arrest in HFF infected with HCMV assessed as accumulation at G0/1 phase treated for 1 day after incubation with mid-G1 inhibitor mimosine for 48 hrs by propidium iodide staining based flow cytometry; assay type: ADME; conditions: human, 24 h
Outline: (§3)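 HFFs pretreated 48 h with mimosine or lovastatin, washed and released, then HCMV-infected and treated 24 h (1 day) with compound. Trypsinized, permeabilized at −20 °C for 12 h, stained with propidium iodide and analysed by flow cytometry.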

HFF [7] = test: Effect on lovastatin-induced cell cycle arrest in HFF infected with HCMV assessed as accumulation at G0/1 phase treated for 24 hrs after incubation with early G1 inhibitor lovastatin for 48 hrs by propidium iodide staining based flow cytometry; assay type: ADME; conditions: human; outline: as §3
[8] = Cytotoxicity against HFF assessed as inhibition of cell proliferation at 0.1 uM after 3 days by MTT assay; assay type: cell-based; conditions: human, HFF cells; outline: as §2
Human betaherpesvirus 5 [9] = test: Antiviral activity against Human cytomegalovirus Towne infected in HFF assessed as inhibition of viral replication by measuring pp28 expression at 50 nM at 72 hrs post-infection by luciferase assay; assay type: functional, organism-based; outline: as §1
Human betaherpesvirus 5 [10] = test: Antiviral activity against Human cytomegalovirus Towne infected in HFF assessed as decrease in virus DNA yield at 50 nM measured 96 hrs post-infection by real-time PCR analysis; assay type: functional, organism-based
Outline: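 HFFs infected with HCMV Towne at MOI 1 pfu/cell and treated for 4 days. Supernatants collected and viral DNA yield quantified by real-time PCR. Triplicate determinations in three independent experiments, reported as mean ± SD.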

Human betaherpesvirus 5 [11] = test: Antiviral activity against Human cytomegalovirus TB40 infected in HFF assessed as inhibition of viral replication at 50 nM after 3 days by GFP-based fluorescence analysis; assay type: functional, organism-based
Outline: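 Human foreskin fibroblasts (HFFs) infected with HCMV-TB40 (GFP-expressing) at MOI 1 pfu/cell, then treated with compound for 3 days. Read-out: GFP fluorescence, with a bright-field image for comparison.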

Human betaherpesvirus 5 [12] = test: Antiviral activity against Human cytomegalovirus Towne infected in HFF assessed as plaque reduction at 50 nM measured 8 days post-infection; assay type: functional, organism-based
Outline: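 Plaque reduction assay with HCMV Towne in HFFs, read at 8 days postinfection. Triplicate determinations in three independent experiments, mean ± SD.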

Structure (SMILES) | CC50 at 72 h [1] [nM] | Ratio CC50/EC50 [2] | EC50 (Human betaherpesvirus 5 [3]) [nM] | CC50 at 72 h [4] [nM] | Activity (HFF [5]) | Activity (HFF [6]) | Activity (HFF [7]) | inhibition at 72 h, 0.1 µM [8] [%] | inhibition (Human betaherpesvirus 5 [9]) | inhibition (Human betaherpesvirus 5 [10]) | inhibition (Human betaherpesvirus 5 [11]) | inhibition (Human betaherpesvirus 5 [12])
C[C@@H]1O[C@@H](O[C@@H]2[C@@H](O)[C@@H](O)[C@H](O[C@H]3CC[C@@]4(C)[C@H](CC[C@@H]5[C@@H]4CC[C@]4(C)[C@@H](C6=CC(=O)OC6)CC[C@]54O)C3)O[C@H]2C)[C@H](O)[C@H](O)[C@H]1O | 6000 | 41 | 36.7 | 1500 | – | – | – | – | – | – | – | –
C[C@@H]1O[C@@H](O[C@@H]2CC[C@H](O[C@@H]3CC[C@H](O[C@H]4CC[C@@]5(C)[C@H](CC[C@@H]6[C@@H]5CC[C@]5(C)[C@@H](C7=CC(=O)OC7)CC[C@]65O)C4)O[C@H]3C)O[C@H]2C)CC[C@H]1O | 9000 | 21 | 113 | 2400 | – | – | – | – | – | – | – | –
C[C@@H]1O[C@@H](O[C@H]2C[C@@H](O)[C@]3(CO)[C@H]4[C@H](O)C[C@]5(C)[C@@H](C6=CC(=O)OC6)CC[C@]5(O)[C@@H]4CC[C@]3(O)C2)[C@H](O)[C@H](O)[C@H]1O [OUABAIN] | – | – | – | – | Active | Not Active | Not Active | – | – | – | – | –
C[C@H]1O[C@H](O[C@H]2[C@H](O)[C@H](O)[C@@H](O[C@H]3CC[C@@]4(C)[C@H](CC[C@@H]5[C@@H]4CC[C@]4(C)[C@@H](C6=CC(=O)OC6)CC[C@]54O)C3)O[C@@H]2C)[C@@H](O)[C@@H](O)[C@@H]1O | 10000 | 32 | 209 | 6700 | – | – | – | – | – | – | – | –
C[C@@H]1O[C@@H](O[C@H]2CC[C@@]3(C)[C@H](CC[C@@H]4[C@@H]3CC[C@]3(C)[C@@H](C5=CC(=O)OC5)CC[C@]43O)C2)[C@H](O)[C@H](O)[C@H]1O | 2000 | 139 | 4.8 | 700 | – | – | – | – | – | – | – | –
C[C@H]1O[C@@H](O[C@H]2[C@@H](O)C[C@H](O[C@H]3[C@@H](O)C[C@H](O[C@H]4CC[C@@]5(C)[C@H](CC[C@@H]6[C@@H]5CC[C@]5(C)[C@@H](C7=CC(=O)OC7)CC[C@]65O)C4)O[C@@H]3C)O[C@@H]2C)C[C@H](O)[C@@H]1O [DIGITOXIN] | 6000 | 120 | 23.3 | 2800 | Active | Not Active | Not Active | 50 | Active | Active | Active | Active
C[C@H]1O[C@H](O[C@H]2[C@H](O)[C@H](O)[C@@H](O[C@H]3[C@H](O)[C@H](O)[C@@H](O[C@H]4CC[C@@]5(C)[C@H](CC[C@@H]6[C@@H]5CC[C@]5(C)[C@@H](C7=CC(=O)OC7)CC[C@]65O)C4)O[C@@H]3C)O[C@@H]2C)[C@@H](O)[C@@H](O)[C@@H]1O | 16000 | 31 | 320 | 10000 | – | – | – | – | – | – | – | –
C[C@H]1O[C@H](O[C@H]2CC[C@@]3(C)[C@H](CC[C@@H]4[C@@H]3CC[C@]3(C)[C@@H](C5=CC(=O)OC5)CC[C@]43O)C2)CC[C@@H]1O[C@@H]1CC[C@H](O[C@@H]2CC[C@H](O)[C@@H](C)O2)[C@@H](C)O1 | 19000 | 7 | 2080 | 15000 | – | – | – | – | – | – | – | –
C[C@H]1O[C@H](O[C@H]2CC[C@@]3(C)[C@H](CC[C@@H]4[C@@H]3CC[C@]3(C)[C@@H](C5=CC(=O)OC5)CC[C@]43O)C2)CC[C@@H]1O[C@@H]1CC[C@H](O)[C@@H](C)O1 | 1000 | 15 | 790 | 12100 | – | – | – | – | – | – | – | –
C[C@H]1O[C@H](O[C@H]2CC[C@@]3(C)[C@H](CC[C@@H]4[C@@H]3CC[C@]3(C)[C@@H](C5=CC(=O)OC5)CC[C@]43O)C2)CC[C@@H]1O | 4000 | 29 | 37.5 | 1100 | – | – | – | – | – | – | – | –
C[C@@H]1O[C@@H](O[C@H]2CC[C@@]3(C)[C@H](CC[C@@H]4[C@@H]3CC[C@]3(C)[C@@H](C5=CC(=O)OC5)CC[C@]43O)C2)CC[C@H]1O [RAMNODIGIN] | 4000 | 174 | 3.8 | 700 | – | – | – | 50 | – | – | – | –
C[C@@H]1O[C@@H](O[C@@H]2[C@@H](O)[C@@H](O)[C@H](O[C@@H]3[C@@H](O)[C@@H](O)[C@H](O[C@H]4CC[C@@]5(C)[C@H](CC[C@@H]6[C@@H]5CC[C@]5(C)[C@@H](C7=CC(=O)OC7)CC[C@]65O)C4)O[C@H]3C)O[C@H]2C)[C@H](O)[C@H](O)[C@H]1O | 11000 | 30 | 232 | 7000 | – | – | – | – | – | – | – | –
C[C@]12CC[C@H](O[C@@H]3O[C@@H](CO)[C@H](O)[C@@H](O)[C@H]3O)C[C@H]1CC[C@@H]1[C@@H]2CC[C@]2(C)[C@@H](C3=CC(=O)OC3)CC[C@]12O | 1900 | 127 | 7.3 | 900 | – | – | – | – | – | – | – | –
C[C@H]1O[C@H](O[C@H]2CC[C@@]3(C)[C@H](CC[C@@H]4[C@@H]3CC[C@]3(C)[C@@H](C5=CC(=O)OC5)CC[C@]43O)C2)[C@@H](O)[C@@H](O)[C@@H]1O | 3700 | 86 | 26.6 | 2300 | – | – | – | – | – | – | – | –
C[C@@H]1O[C@@H](O[C@@H]2CC[C@H](O[C@H]3CC[C@@]4(C)[C@H](CC[C@@H]5[C@@H]4CC[C@]4(C)[C@@H](C6=CC(=O)OC6)CC[C@]54O)C3)O[C@H]2C)CC[C@H]1O | 7000 | 76 | 14.8 | 1100 | – | – | – | – | – | – | – | –
